Reference: ChEMBL document CHEMBL1811814, “Synthesis and evaluation of indole, pyrazole, chromone and pyrimidine based conjugates for tumor growth inhibitory activities--development of highly efficacious cytotoxic agents” (Eur J Med Chem, 2010)

Key:
Type in all cases: functional
Set-up in all cases: scale not given: the % may be the effect or the level left
OVCAR-4 = test: Growth inhibition of human OVCAR4 cells assessed tumor cell growth at 10^-5 M
Method in brief: (§1)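 NCI 60-human-tumor-cell-line panel screen. Each compound was tested at a single concentration of 10^-5 M, and percent growth of tumor cells was recorded for each cell line. Growth inhibition was expressed from these percent-growth values.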

SF-539 = test: Growth inhibition of human SF539 cells assessed tumor cell growth at 10^-5 M; method in brief: as §1
MCF7 = test: Growth inhibition of human MCF7 cells assessed tumor cell growth at 10^-5 M; method in brief: as §1
LOX IMVI = test: Growth inhibition of human LOXIMVI cells assessed tumor cell growth at 10^-5 M; method in brief: as §1
M14 = test: Growth inhibition of human M14 cells assessed tumor cell growth at 10^-5 M; method in brief: as §1
HOP-92 = test: Growth inhibition of human HOP92 cells assessed tumor cell growth at 10^-5 M; method in brief: as §1
RXF 393 = test: Growth inhibition of human RXF393 cells assessed tumor cell growth at 10^-5 M; method in brief: as §1
HCC 2998 = test: Growth inhibition of human HCC2998 cells assessed tumor cell growth at 10^-5 M; method in brief: as §1
[1] = Growth inhibition of human Hs 578T cells assessed tumor cell growth at 10^-5 M; method in brief: as §1
OVCAR-3 = test: Growth inhibition of human OVCAR3 cells assessed tumor cell growth at 10^-5 M; method in brief: as §1
NCI/ADR-RES = test: Growth inhibition of human NCI/ADR-RES cells assessed tumor cell growth at 10^-5 M; method in brief: as §1
IGROV-1 = test: Growth inhibition of human IGROV1 cells assessed tumor cell growth at 10^-5 M; method in brief: as §1
NCI-H226 = test: Growth inhibition of human NCI-H226 cells assessed tumor cell growth at 10^-5 M; method in brief: as §1
COLO 205 = test: Growth inhibition of human COLO205 cells assessed tumor cell growth at 10^-5 M; method in brief: as §1
OVCAR-8 = test: Growth inhibition of human OVCAR8 cells assessed tumor cell growth at 10^-5 M; method in brief: as §1
CAKI-1 = test: Growth inhibition of human Caki1 cells assessed tumor cell growth at 10^-5 M; method in brief: as §1
SF-295 = test: Growth inhibition of human SF295 cells assessed tumor cell growth at 10^-5 M; method in brief: as §1
SF-268 = test: Growth inhibition of human SF268 cells assessed tumor cell growth at 10^-5 M; method in brief: as §1
A549 = test: Growth inhibition of human A549 cells assessed tumor cell growth at 10^-5 M; method in brief: as §1
HOP-62 = test: Growth inhibition of human HOP62 cells assessed tumor cell growth at 10^-5 M; method in brief: as §1
Malme-3M = test: Growth inhibition of human MALME-3M cells assessed tumor cell growth at 10^-5 M; method in brief: as §1
PC-3 = test: Growth inhibition of human PC3 cells assessed tumor cell growth at 10^-5 M; method in brief: as §1
786-0 = test: Growth inhibition of human 786-0 cells assessed tumor cell growth at 10^-5 M; method in brief: as §1
SK-OV-3 = test: Growth inhibition of human SKOV3 cells assessed tumor cell growth at 10^-5 M; method in brief: as §1
MOLT-4 = test: Growth inhibition of human MOLT4 cells assessed tumor cell growth at 10^-5 M; method in brief: as §1
SNB-75 = test: Growth inhibition of human SNB75 cells assessed tumor cell growth at 10^-5 M
Method in brief: (§2)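 Single-dose screen at 10^-5 M across the 60 human tumor cell line panel, run to NCI standards. The value is the percent growth of each cell line in the presence of compound. Compounds active at this dose moved on to five-concentration testing (10^-4 to 10^-8 M).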

TK-10 = test: Growth inhibition of human TK10 cells assessed tumor cell growth at 10^-5 M; method in brief: as §2
MDA-MB-435 = test: Growth inhibition of human MDA-MB-435 cells assessed tumor cell growth at 10^-5 M; method in brief: as §1
U-251 = test: Growth inhibition of human U251 cells assessed tumor cell growth at 10^-5 M; method in brief: as §2
ACHN = test: Growth inhibition of human ACHN cells assessed tumor cell growth at 10^-5 M; method in brief: as §1
NCI-H522 = test: Growth inhibition of human NCI-H522 cells assessed tumor cell growth at 10^-5 M; method in brief: as §1
SW-620 = test: Growth inhibition of human SW620 cells assessed tumor cell growth at 10^-5 M; method in brief: as §2
NCI-H23 = test: Growth inhibition of human NCI-H23 cells assessed tumor cell growth at 10^-5 M; method in brief: as §1
A498 = test: Growth inhibition of human A498 cells assessed tumor cell growth at 10^-5 M; method in brief: as §1
HCT-116 = test: Growth inhibition of human HCT116 cells assessed tumor cell growth at 10^-5 M; method in brief: as §1
EKVX = test: Growth inhibition of human EKVX cells assessed tumor cell growth at 10^-5 M; method in brief: as §1
SN12C = test: Growth inhibition of human SN12C cells assessed tumor cell growth at 10^-5 M; method in brief: as §1
MDA-MB-468 = test: Growth inhibition of human MDA-MB-468 cells assessed tumor cell growth at 10^-5 M; method in brief: as §1
KM12 = test: Growth inhibition of human KM12 cells assessed tumor cell growth at 10^-5 M; method in brief: as §1
UO-31 = test: Growth inhibition of human UO31 cells assessed tumor cell growth at 10^-5 M; method in brief: as §2
HCT-15 = test: Growth inhibition of human HCT15 cells assessed tumor cell growth at 10^-5 M; method in brief: as §1
MDA-MB-231 = test: Growth inhibition of human MDA-MB-231 cells assessed tumor cell growth at 10^-5 M; method in brief: as §1
NCI-H460 = test: Growth inhibition of human NCI-H460 cells assessed tumor cell growth at 10^-5 M; method in brief: as §1
BT-549 = test: Growth inhibition of human BT549 cells assessed tumor cell growth at 10^-5 M; method in brief: as §1
SK-MEL-28 = test: Growth inhibition of human SK-MEL-28 cells assessed tumor cell growth at 10^-5 M; method in brief: as §1
OVCAR-5 = test: Growth inhibition of human OVCAR5 cells assessed tumor cell growth at 10^-5 M; method in brief: as §1
HT-29 = test: Growth inhibition of human HT-29 cells assessed tumor cell growth at 10^-5 M; method in brief: as §1
HL-60(TB) = test: Growth inhibition of human HL-60(TB) cells assessed tumor cell growth at 10^-5 M
Method in brief: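 HL-60(TB), part of the 60-line panel, tested at a single concentration of 10^-5 M. The read-out is percent tumor cell growth relative to untreated growth.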

T47D = test: Growth inhibition of human T47D cells assessed tumor cell growth at 10^-5 M; method in brief: as §2
UACC-62 = test: Growth inhibition of human UACC62 cells assessed tumor cell growth at 10^-5 M; method in brief: as §2
DU-145 = test: Growth inhibition of human DU145 cells assessed tumor cell growth at 10^-5 M; method in brief: as §1
SNB-19 = test: Growth inhibition of human SNB19 cells assessed tumor cell growth at 10^-5 M; method in brief: as §2
K562 = test: Growth inhibition of human K562 cells assessed tumor cell growth at 10^-5 M; method in brief: as §1
SK-MEL-2 = test: Growth inhibition of human SK-MEL-2 cells assessed tumor cell growth at 10^-5 M; method in brief: as §1
NCI-H322M = test: Growth inhibition of human NCI-H322M cells assessed tumor cell growth at 10^-5 M; method in brief: as §1
UACC-257 = test: Growth inhibition of human UACC257 cells assessed tumor cell growth at 10^-5 M; method in brief: as §2
CCRF-CEM = test: Growth inhibition of human CCRF-CEM cells assessed tumor cell growth at 10^-5 M; method in brief: as §1
SK-MEL-5 = test: Growth inhibition of human SK-MEL-5 cells assessed tumor cell growth at 10^-5 M; method in brief: as §1
[2] = Growth inhibition of human […] cells assessed tumor cell growth at 10^-5 M; method in brief: as §1

CC1=NN(c2cccc(Cl)c2)C(=O)/C1=C\c1cn(C(=O)c2c(Cl)cccc2Cl)c2ccccc12
Activity (OVCAR-4): 94.88% | Activity (SF-539): 88.35% | Activity (MCF7): 84.58% | Activity (LOX IMVI): 91.86% | Activity (M14): 88.55% | Activity (HOP-92): 75.93% | Activity (RXF 393): 96.55% | Activity (HCC 2998): 87.28% | Activity [1]: 93.53% | Activity (OVCAR-3): 105.51% | Activity (NCI/ADR-RES): 90.21% | Activity (IGROV-1): 100.26% | Activity (NCI-H226): 97.86% | Activity (COLO 205): 105.8% | Activity (OVCAR-8): 89.79% | Activity (CAKI-1): 89.11% | Activity (SF-295): 96.99% | Activity (SF-268): 99.71% | Activity (A549): 103.17% | Activity (HOP-62): 92.85% | Activity (Malme-3M): 100.66% | Activity (PC-3): 93.89% | Activity (786-0): 101.2% | Activity (SK-OV-3): 93.9% | Activity (MOLT-4): 78.5% | Activity (SNB-75): 81.76% | Activity (TK-10): 123.88% | Activity (MDA-MB-435): 109.08% | Activity (U-251): 111.4% | Activity (ACHN): 90.96% | Activity (NCI-H522): 87.52% | Activity (SW-620): 96.65% | Activity (NCI-H23): 78.46% | Activity (A498): 102.24% | Activity (HCT-116): 93.25% | Activity (EKVX): 70.54% | Activity (SN12C): 100.77% | Activity (MDA-MB-468): 98.04% | Activity (KM12): 100.84% | Activity (UO-31): 75.46% | Activity (HCT-15): 102.31% | Activity (MDA-MB-231): 82.49% | Activity (NCI-H460): 102.74% | Activity (BT-549): 95.67% | Activity (SK-MEL-28): 108.69% | Activity (OVCAR-5): 78.09% | Activity (HT-29): 110.62% | Activity (HL-60(TB)): 95.11% | Activity (T47D): 77.75% | Activity (UACC-62): 84.14% | Activity (DU-145): 113.79% | Activity (SNB-19): 100.95% | Activity (K562): 120.99% | Activity (SK-MEL-2): 95.14% | Activity (NCI-H322M): 99.91% | Activity (UACC-257): 88.84% | Activity (CCRF-CEM): 107.14% | Activity (SK-MEL-5): 93.87%

O=C1/C(=C\c2cn(C(=O)c3c(Cl)cccc3Cl)c3ccccc23)c2ccccc2N1C(=O)c1c(Cl)cccc1Cl
Activity (OVCAR-4): 104% | Activity (SF-539): 95% | Activity (MCF7): 84.8% | Activity (LOX IMVI): 95.8% | Activity (M14): 94.2% | Activity (HOP-92): 48.5% | Activity (RXF 393): 113% | Activity (HCC 2998): 116% | Activity [1]: 152% | Activity (OVCAR-3): 96.7% | Activity (NCI/ADR-RES): 104% | Activity (IGROV-1): 69.9% | Activity (NCI-H226): 92.9% | Activity (COLO 205): 69% | Activity (OVCAR-8): 94.1% | Activity (CAKI-1): 67.5% | Activity (SF-295): 90.6% | Activity (SF-268): 95.7% | Activity (A549): 91.2% | Activity (HOP-62): 98.7% | Activity (Malme-3M): 94.9% | Activity (PC-3): 73.1% | Activity (786-0): 100% | Activity (SK-OV-3): 93.4% | Activity (MOLT-4): 84% | Activity (SNB-75): 88.8% | Activity (TK-10): 101% | Activity (MDA-MB-435): 112% | Activity (U-251): 87.1% | Activity (ACHN): 78.6% | Activity (NCI-H522): 87.4% | Activity (SW-620): 117% | Activity (NCI-H23): 96.6% | Activity (A498): 126% | Activity (HCT-116): 82.5% | Activity (EKVX): 99.4% | Activity (SN12C): 92.7% | Activity (MDA-MB-468): 126% | Activity [2]: 75% | Activity (KM12): 99.3% | Activity (UO-31): 72% | Activity (HCT-15): 65.9% | Activity (MDA-MB-231): 74.3% | Activity (NCI-H460): 114% | Activity (BT-549): 85.3% | Activity (SK-MEL-28): 103% | Activity (OVCAR-5): 83.7% | Activity (HT-29): 108% | Activity (HL-60(TB)): 109% | Activity (T47D): 91.6% | Activity (UACC-62): 63.8% | Activity (DU-145): 135% | Activity (SNB-19): 97.3% | Activity (K562): 85.2% | Activity (SK-MEL-2): 92.3% | Activity (NCI-H322M): 124% | Activity (UACC-257): 104% | Activity (CCRF-CEM): 87% | Activity (SK-MEL-5): 84.8%
